Assay results taken from ChEMBL document CHEMBL1687878, “Synthesis and biological evaluation of substituted (thieno[2,3-d]pyrimidin-4-ylthio)carboxylic acids as inhibitors of human protein kinase CK2” (Eur J Med Chem, 2011).

Tests used:
Casein kinase II = Casein kinase II (Homo sapiens, UniProt P19784+P67870+P68400); assay: Inhibition of recombinant human CK2 activity assessed as [gamma-32P]ATP incorporation into substrate peptide after 20 mins in presence of 50 uM ATP; type: protein-complex assay
Casein kinase II, sequence (P67870 whole entry): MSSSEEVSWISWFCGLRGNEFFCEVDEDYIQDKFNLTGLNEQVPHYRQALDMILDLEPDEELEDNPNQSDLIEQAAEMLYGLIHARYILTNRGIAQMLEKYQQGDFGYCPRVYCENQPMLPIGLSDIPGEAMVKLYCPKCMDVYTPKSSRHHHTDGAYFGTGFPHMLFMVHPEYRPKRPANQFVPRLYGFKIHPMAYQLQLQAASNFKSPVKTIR
Casein kinase II, sequence (P68400 whole entry): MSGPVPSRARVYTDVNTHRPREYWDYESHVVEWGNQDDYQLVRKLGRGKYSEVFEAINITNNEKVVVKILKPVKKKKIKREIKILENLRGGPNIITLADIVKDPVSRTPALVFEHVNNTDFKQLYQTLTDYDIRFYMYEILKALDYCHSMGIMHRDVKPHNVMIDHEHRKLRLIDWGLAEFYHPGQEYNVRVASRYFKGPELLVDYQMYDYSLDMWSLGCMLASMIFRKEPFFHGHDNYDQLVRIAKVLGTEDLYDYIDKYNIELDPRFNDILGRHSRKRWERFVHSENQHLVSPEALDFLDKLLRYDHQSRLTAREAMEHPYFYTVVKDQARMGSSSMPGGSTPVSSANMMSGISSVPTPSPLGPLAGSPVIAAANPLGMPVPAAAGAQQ
Casein kinase II, sequence (P19784 whole entry): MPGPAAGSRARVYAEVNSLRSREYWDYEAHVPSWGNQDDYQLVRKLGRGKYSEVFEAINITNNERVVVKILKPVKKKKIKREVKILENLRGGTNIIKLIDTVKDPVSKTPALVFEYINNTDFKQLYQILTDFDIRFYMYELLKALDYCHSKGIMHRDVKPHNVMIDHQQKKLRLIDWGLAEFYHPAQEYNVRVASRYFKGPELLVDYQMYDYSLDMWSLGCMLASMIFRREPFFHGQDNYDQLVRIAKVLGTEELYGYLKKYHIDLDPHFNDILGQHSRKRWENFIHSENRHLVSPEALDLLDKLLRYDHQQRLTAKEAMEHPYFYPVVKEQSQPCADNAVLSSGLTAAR
Procedure, shortened: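 Radiometric assay with 10 units of recombinant human CK2 in 20 mM Tris-HCl pH 7.5, 50 mM KCl, 10 mM MgCl2. It used 50 µM ATP plus γ-32P ATP (specific activity 100 µCi/µM) and serially diluted inhibitor, run 20 min at 30 °C. The reaction was stopped with 10% phosphoric acid, spotted on phosphocellulose paper, washed with 1% phosphoric acid and Cherenkov-counted. Percent inhibition was taken relative to the DMSO no-inhibitor control, and IC50 was derived from the dilution series.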

[1] = molecular target: T1, Mitogen-activated protein kinase kinase kinase 5 (Homo sapiens) (UniProt Q99683); assay: Inhibition of recombinant human Ask1 kinase assessed as residual activity at 10 uM in presence of 100 uM ATP
T1 sequence (whole entry): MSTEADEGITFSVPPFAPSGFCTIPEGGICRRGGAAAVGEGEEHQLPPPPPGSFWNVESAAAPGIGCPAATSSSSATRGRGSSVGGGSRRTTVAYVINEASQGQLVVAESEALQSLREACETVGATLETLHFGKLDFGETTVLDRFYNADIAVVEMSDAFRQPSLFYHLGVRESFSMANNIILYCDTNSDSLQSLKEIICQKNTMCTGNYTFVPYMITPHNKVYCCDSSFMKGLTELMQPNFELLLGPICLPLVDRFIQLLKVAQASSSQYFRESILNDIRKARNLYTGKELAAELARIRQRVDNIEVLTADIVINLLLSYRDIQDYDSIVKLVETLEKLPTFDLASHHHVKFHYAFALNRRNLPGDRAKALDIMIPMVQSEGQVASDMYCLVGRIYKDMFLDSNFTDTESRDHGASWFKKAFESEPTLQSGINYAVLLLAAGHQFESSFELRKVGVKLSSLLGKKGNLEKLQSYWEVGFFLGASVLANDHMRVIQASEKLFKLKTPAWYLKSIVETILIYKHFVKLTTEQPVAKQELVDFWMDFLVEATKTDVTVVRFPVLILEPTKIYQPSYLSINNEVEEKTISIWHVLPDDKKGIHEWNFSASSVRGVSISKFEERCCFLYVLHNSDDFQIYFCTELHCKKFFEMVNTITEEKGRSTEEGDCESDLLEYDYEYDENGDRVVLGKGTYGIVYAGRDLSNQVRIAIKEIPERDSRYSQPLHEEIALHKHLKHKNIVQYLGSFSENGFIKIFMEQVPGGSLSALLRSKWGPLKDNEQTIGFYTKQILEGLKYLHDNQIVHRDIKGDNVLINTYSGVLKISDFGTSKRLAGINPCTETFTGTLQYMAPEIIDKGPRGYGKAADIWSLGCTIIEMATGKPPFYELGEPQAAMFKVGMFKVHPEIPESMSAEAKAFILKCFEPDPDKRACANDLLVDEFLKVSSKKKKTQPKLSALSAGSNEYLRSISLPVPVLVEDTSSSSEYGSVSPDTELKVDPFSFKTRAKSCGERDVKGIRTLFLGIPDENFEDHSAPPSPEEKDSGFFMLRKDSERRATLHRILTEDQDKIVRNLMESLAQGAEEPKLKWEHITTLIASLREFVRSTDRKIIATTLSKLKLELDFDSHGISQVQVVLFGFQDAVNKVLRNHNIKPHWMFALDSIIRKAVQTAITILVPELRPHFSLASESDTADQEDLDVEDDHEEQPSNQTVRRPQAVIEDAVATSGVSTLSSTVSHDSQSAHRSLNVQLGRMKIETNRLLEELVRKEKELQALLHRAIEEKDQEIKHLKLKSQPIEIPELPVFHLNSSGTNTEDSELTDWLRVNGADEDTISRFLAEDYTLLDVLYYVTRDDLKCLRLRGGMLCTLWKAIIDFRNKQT
Procedure, shortened: (§1)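 Inhibitor was tested at 10 µM with a final ATP of 100 µM. Residual activity is expressed as a percentage of the control without inhibitor.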

[2] = molecular target: Rho-associated protein kinase 1 (Homo sapiens) (UniProt Q13464); assay: Inhibition of recombinant human Rock1 kinase assessed as residual activity at 10 uM in presence of 100 uM ATP; procedure, shortened: as §1
Rho-associated protein kinase 1 (Homo sapiens), sequence (Q13464 2-1354 limits assumed): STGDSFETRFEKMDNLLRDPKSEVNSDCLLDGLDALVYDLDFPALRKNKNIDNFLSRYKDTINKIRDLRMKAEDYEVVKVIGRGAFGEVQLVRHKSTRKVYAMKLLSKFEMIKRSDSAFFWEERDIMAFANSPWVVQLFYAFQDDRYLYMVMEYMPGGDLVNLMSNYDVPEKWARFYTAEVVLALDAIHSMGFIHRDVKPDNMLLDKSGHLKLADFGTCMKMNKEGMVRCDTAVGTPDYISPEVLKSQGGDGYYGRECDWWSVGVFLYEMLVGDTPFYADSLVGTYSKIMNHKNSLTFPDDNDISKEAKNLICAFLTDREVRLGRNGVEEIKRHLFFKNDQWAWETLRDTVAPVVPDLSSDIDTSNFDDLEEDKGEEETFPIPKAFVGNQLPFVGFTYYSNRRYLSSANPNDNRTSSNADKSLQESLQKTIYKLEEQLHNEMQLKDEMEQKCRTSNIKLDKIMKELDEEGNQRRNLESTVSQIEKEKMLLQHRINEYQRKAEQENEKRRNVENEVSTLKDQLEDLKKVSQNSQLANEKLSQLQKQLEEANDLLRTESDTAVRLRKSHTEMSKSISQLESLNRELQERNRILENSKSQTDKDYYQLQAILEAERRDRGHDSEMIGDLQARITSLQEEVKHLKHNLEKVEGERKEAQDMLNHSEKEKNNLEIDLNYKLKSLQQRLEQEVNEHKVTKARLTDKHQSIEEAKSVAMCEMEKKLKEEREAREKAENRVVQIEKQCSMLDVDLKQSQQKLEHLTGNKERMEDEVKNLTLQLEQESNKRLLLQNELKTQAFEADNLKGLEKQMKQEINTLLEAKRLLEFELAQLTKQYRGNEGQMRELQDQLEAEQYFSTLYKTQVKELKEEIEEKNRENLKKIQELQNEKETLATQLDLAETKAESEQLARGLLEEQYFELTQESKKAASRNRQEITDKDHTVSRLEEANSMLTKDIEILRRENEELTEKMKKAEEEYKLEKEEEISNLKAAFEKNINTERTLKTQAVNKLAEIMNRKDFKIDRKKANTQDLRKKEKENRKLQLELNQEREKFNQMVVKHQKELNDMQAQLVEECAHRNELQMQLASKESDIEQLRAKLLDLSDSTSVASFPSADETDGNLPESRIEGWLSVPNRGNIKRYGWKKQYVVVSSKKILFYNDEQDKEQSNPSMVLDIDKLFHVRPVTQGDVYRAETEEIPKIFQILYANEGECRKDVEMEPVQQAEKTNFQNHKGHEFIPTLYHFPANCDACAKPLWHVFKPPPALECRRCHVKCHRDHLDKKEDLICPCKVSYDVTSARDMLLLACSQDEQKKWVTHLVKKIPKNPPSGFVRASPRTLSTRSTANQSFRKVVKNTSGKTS

[3] = molecular target: Hepatocyte growth factor receptor (Homo sapiens) (UniProt P08581); assay: Inhibition of recombinant human Met kinase assessed as residual activity at 10 uM in presence of 100 uM ATP; procedure, shortened: as §1
Hepatocyte growth factor receptor (Homo sapiens), sequence (P08581 whole entry): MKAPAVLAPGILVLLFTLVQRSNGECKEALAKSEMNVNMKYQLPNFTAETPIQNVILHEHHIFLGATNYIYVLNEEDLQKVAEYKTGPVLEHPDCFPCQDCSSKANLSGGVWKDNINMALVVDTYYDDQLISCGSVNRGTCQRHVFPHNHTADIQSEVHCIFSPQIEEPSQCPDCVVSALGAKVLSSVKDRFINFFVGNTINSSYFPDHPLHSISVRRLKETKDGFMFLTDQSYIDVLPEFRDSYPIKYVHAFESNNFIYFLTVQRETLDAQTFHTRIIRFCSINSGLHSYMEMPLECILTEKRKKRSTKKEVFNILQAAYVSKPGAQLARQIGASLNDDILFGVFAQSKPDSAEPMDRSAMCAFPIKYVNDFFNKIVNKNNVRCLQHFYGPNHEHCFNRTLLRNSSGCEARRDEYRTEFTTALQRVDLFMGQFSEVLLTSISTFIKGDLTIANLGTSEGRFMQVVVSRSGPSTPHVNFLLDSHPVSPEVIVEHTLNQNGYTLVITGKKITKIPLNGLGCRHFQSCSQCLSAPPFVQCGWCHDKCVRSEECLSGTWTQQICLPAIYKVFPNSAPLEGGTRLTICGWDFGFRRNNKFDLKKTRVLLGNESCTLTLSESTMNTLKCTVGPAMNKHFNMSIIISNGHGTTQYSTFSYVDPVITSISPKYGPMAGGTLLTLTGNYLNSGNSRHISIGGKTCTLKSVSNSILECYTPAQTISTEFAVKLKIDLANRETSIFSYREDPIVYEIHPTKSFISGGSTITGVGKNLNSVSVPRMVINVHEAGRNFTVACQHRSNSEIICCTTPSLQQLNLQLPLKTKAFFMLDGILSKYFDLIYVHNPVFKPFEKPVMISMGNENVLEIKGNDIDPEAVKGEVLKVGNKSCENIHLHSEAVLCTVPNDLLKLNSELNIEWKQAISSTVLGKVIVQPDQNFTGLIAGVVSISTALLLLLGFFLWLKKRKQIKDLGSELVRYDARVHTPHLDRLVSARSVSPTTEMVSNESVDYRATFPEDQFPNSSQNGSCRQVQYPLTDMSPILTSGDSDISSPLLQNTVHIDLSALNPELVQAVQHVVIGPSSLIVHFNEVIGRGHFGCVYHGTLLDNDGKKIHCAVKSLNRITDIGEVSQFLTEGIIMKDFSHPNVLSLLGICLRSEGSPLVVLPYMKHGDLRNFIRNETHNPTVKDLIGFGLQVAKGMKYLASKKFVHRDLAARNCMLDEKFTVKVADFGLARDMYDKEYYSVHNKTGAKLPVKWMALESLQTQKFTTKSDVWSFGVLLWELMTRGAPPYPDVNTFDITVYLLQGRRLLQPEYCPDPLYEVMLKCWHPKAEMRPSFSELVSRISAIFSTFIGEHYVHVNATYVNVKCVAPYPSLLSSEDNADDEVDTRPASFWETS

[4] = molecular target: Angiopoietin-1 receptor (Homo sapiens) (UniProt Q02763); assay: Inhibition of recombinant human Tie2 kinase assessed as residual activity at 10 uM in presence of 100 uM ATP; procedure, shortened: as §1
[5] = molecular target: Fibroblast growth factor receptor 1 (Homo sapiens) (UniProt P11362); assay: Inhibition of recombinant human FGFR1 kinase assessed as residual activity at 10 uM in presence of 100 uM ATP; procedure, shortened: as §1
Fibroblast growth factor receptor 1 (Homo sapiens), sequence (P11362 22-822 limits assumed): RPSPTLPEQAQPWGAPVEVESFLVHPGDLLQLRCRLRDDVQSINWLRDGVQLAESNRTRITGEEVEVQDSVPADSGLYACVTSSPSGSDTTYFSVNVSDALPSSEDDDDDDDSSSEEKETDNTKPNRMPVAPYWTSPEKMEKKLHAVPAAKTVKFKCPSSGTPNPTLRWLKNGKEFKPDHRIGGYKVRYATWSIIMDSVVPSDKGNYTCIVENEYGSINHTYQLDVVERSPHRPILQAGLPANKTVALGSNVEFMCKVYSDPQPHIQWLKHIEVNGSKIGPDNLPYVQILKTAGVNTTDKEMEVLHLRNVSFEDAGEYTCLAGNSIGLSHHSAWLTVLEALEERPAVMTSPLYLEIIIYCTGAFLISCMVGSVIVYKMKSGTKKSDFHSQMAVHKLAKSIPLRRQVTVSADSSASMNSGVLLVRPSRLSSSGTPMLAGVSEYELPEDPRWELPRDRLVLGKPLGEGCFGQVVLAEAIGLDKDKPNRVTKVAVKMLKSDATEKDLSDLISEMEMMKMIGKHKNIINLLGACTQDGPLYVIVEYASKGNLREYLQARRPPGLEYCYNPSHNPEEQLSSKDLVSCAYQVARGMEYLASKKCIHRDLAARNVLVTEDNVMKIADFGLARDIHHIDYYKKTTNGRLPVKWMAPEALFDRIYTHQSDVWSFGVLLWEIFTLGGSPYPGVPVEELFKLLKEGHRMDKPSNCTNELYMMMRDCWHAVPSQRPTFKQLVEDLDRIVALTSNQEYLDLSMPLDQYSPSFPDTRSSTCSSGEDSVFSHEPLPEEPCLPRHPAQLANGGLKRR

[6] = molecular target: Mitogen-activated protein kinase 10 (Homo sapiens) (UniProt P53779); assay: Inhibition of recombinant human Jnk3 kinase assessed as residual activity at 10 uM in presence of 100 uM ATP; procedure, shortened: as §1
Mitogen-activated protein kinase 10 (Homo sapiens), sequence (P53779 whole entry): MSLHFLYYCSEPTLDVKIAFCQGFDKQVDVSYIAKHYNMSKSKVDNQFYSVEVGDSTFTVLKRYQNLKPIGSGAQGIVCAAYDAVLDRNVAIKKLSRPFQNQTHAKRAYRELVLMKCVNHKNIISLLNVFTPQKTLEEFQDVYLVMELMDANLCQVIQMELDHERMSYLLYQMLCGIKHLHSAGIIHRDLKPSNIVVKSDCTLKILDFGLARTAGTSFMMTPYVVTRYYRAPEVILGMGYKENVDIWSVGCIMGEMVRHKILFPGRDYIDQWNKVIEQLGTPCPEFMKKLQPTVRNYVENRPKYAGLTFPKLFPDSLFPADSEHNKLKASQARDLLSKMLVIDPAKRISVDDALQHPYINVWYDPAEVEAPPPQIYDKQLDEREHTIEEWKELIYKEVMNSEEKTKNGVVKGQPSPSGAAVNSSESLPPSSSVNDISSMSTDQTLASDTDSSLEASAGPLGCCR

[7] = molecular target: T2, Aurora kinase A (Homo sapiens) (UniProt O14965); assay: Inhibition of recombinant human Aurora A kinase assessed as residual activity at 10 uM in presence of 100 uM ATP; procedure, shortened: as §1
T2 sequence (whole entry): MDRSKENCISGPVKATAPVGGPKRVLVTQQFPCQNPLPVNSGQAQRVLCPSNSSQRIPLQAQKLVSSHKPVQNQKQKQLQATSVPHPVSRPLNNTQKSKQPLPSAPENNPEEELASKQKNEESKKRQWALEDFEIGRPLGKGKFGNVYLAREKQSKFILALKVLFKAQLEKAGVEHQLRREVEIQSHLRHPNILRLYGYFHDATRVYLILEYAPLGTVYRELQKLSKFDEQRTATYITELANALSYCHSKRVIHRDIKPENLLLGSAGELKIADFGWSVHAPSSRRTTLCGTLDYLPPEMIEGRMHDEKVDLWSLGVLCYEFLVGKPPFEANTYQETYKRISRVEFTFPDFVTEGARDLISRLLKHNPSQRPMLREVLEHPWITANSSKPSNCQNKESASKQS

[8] = Competitive inhibition of recombinant human CK2 activity by Lineweaver-Burk plot analysis
[9] = molecular target: Casein kinase II (Homo sapiens) (UniProt P67870+P68400+P19784); assay: Inhibition of recombinant human CK2 kinase assessed as residual activity at 10 uM in presence of 100 uM ATP; type: protein-complex assay
Procedure, shortened: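 CK2 residual activity was measured with 10 µM inhibitor and a final ATP of 100 µM. It is expressed as a percentage of the no-inhibitor control.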

SMILES	IC50 (Casein kinase II) [µM]	also measured
O=C(O)CSc1ncnc2scc(-c3ccc(Cl)cc3)c12	32	–
Cc1ccc(-c2csc3ncnc(SCCC(=O)O)c23)cc1	0.1	Activity [1]: 92%; Activity [2]: 126%; Activity [3]: 114%; Activity [4]: 70%; Activity [5]: 92%; Activity [6]: 104%; Activity [7]: 23%; Ki [8]: 40 nM; Activity [9]: 0.72%
CC1CCc2c(sc3ncnc(SCC(=O)O)c23)C1 (stereo not given)	1.78	–
CC1CCc2c(sc3ncnc(SC(C)C(=O)O)c23)C1 (stereo not given)	20	–
O=C(O)CSc1ncnc2scc(-c3ccccc3)c12	30	–
CC(Sc1ncnc2sc3c(c12)CCCC3)C(=O)O (stereo not given)	17	–
O=C(O)CSc1ncnc2scc(-c3ccc(Br)cc3)c12	14	–
CC(Sc1ncnc2scc(-c3ccccc3)c12)C(=O)O (stereo not given)	23	–
O=C(O)CCSc1ncnc2scc(-c3ccc(Cl)cc3)c12	0.175	–
CCC(Sc1ncnc2scc(-c3ccc(Cl)cc3)c12)C(=O)O (stereo not given)	> 33	–
O=C(O)CSc1ncnc2sc(-c3ccccc3)cc12	1.25	–
CCC(Sc1ncnc2sc3c(c12)CCCC3)C(=O)O (stereo not given)	> 33	–
Cc1sc2ncnc(SC(C)C(=O)O)c2c1C (stereo not given)	> 33	–
Cc1sc2ncnc(SCC(=O)O)c2c1C	17.8	–
O=C(O)c1ccc(CSc2ncnc3sc4c(c23)CCCC4)cc1	> 33	–

Continued, in another order:

IC50 (Casein kinase II) [µM]	SMILES	also measured
31	Cc1ccc(-c2csc3ncnc(SC(C)C(=O)O)c23)cc1 (stereo not given)	–
11.3	Cc1sc2ncnc(SCCC(=O)O)c2c1C	–
4	Cc1cc2c(SCC(=O)O)ncnc2s1	–
> 33	O=C(O)CCCSc1ncnc2sc3c(c12)CCCC3	–
15.8	Cc1nc(SCCC(=O)O)c2c3c(sc2n1)CCCC3	–
0.175	Cc1ccc(-c2csc3ncnc(SCCC(=O)O)c23)cc1C	–
3.5	Cc1nc(SCCC(=O)O)c2cc(-c3ccccc3)sc2n1	–
> 33	CCC(Sc1ncnc2scc(-c3ccc(C)cc3)c12)C(=O)O (stereo not given)	–
0.125	CCOc1ccc(-c2csc3ncnc(SCCC(=O)O)c23)cc1	Activity [1]: 100%; Activity [2]: 115%; Activity [3]: 115%; Activity [4]: 76%; Activity [5]: 99%; Activity [6]: 94%; Activity [7]: 48%; Activity [9]: 0.86%
7	Cc1cc2c(SCCC(=O)O)ncnc2s1	–
17.8	Cc1sc2ncnc(SCc3cccc(C(=O)O)c3)c2c1C	–
1.2	O=C(O)CCSc1ncnc2scc(-c3ccc(F)cc3)c12	–
> 33	Cc1sc2ncnc(SCC(=O)O)c2c1-c1ccccc1	–
